# ChEMBL document CHEMBL1949510, “Design and synthesis of 6,6-fused heterocyclic amides as raf kinase inhibitors” (Bioorg Med Chem Lett, 2012)
# Columns and labels:
# [1] = Apparent permeability from apical to basolateral side in human Caco2 cells; format: ADME, cell-based; details: Caco-2
# [2] = Solubility of the compound at pH 7; format: physicochemical; details: buffer
# [3] = molecular target: T1, Serine/threonine-protein kinase B-raf (Homo sapiens, UniProt P15056, V600E); assay: Inhibition of Braf V600E mutant-mediated Erk phosphorylation in human SK-MEL-28 cells after 4 hrs by Western blot analysis; format: cell-based
# [4] = molecular target: T1, Serine/threonine-protein kinase B-raf; assay: Inhibition of N-terminus His6-tagged Braf V600E mutant expressed in insect Sf9 cells assessed as Mek phosphorylation after 2 hrs by ELISA
# Procedure, shortened: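 Biochemical assay with the purified BrafV600E kinase domain, not the full-length protein.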
# [5] = molecular target: Macrophage colony-stimulating factor 1 receptor (Homo sapiens, UniProt P07333); assay: Inhibition of CSFR1
# Procedure, shortened: (§1)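 Selectivity profiling panel of 50 kinases spanning RTKs, STKs, TKs and AGC kinases.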
# [6] = molecular target: Vascular endothelial growth factor receptor 2 (Homo sapiens, UniProt P35968); assay: Inhibition of KDR; procedure, shortened: as §1
# [7] = molecular target: T2, Receptor-type tyrosine-protein kinase FLT3 (Homo sapiens, UniProt P36888); assay: Inhibition of Flt3; procedure, shortened: as §1
# T2 sequence (P36888 whole entry): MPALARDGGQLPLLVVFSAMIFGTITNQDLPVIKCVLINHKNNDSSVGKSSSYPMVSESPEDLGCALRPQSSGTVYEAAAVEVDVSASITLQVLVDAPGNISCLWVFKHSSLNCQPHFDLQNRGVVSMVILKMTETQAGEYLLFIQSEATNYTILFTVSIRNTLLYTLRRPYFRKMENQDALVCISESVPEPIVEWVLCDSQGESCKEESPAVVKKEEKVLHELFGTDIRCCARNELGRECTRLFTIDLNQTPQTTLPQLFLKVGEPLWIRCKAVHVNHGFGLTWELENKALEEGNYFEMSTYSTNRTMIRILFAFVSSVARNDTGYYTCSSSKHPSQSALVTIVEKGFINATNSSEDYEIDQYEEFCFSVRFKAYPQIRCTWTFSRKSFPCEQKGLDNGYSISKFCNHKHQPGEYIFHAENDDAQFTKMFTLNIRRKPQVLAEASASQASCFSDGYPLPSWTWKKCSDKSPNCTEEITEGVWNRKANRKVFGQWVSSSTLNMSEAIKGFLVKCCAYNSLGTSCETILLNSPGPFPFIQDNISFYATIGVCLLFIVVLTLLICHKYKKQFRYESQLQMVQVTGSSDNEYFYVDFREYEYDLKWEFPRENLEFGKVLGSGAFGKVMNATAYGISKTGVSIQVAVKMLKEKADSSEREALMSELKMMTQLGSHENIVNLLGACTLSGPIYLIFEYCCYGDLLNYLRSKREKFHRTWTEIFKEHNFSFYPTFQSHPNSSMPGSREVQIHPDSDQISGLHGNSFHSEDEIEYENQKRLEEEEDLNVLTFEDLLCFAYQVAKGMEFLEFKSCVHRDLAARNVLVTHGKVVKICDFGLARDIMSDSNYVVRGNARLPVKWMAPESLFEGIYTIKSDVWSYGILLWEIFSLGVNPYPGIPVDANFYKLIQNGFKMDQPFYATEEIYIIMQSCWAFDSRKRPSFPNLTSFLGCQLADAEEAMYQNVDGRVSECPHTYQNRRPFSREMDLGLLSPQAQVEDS
# [8] = molecular target: Tyrosine-protein kinase ABL1 (Homo sapiens, UniProt P00519); assay: Inhibition of cABL; procedure, shortened: as §1
# [9] = Oral bioavailability in mouse at 20 mg/kg administered as single dose; format: ADME, organism-based; details: in vivo
# Mus musculus = assay: Volume of distribution in mouse at 20 mg/kg, po administered as single dose; format: ADME, organism-based; set-up: dose 20 mg/kg, route oral; details: in vivo
# [10] = Half life in mouse at 20 mg/kg, po administered as single dose; format: ADME, organism-based; set-up: dose 20 mg/kg, route oral; details: in vivo
# [11] = Clearance in mouse at 20 mg/kg, po administered as single dose; format: ADME, organism-based; set-up: dose 20 mg/kg, route oral; details: in vivo
# Chain of Vascular endothelial growth factor receptor 2 (P35968 whole entry): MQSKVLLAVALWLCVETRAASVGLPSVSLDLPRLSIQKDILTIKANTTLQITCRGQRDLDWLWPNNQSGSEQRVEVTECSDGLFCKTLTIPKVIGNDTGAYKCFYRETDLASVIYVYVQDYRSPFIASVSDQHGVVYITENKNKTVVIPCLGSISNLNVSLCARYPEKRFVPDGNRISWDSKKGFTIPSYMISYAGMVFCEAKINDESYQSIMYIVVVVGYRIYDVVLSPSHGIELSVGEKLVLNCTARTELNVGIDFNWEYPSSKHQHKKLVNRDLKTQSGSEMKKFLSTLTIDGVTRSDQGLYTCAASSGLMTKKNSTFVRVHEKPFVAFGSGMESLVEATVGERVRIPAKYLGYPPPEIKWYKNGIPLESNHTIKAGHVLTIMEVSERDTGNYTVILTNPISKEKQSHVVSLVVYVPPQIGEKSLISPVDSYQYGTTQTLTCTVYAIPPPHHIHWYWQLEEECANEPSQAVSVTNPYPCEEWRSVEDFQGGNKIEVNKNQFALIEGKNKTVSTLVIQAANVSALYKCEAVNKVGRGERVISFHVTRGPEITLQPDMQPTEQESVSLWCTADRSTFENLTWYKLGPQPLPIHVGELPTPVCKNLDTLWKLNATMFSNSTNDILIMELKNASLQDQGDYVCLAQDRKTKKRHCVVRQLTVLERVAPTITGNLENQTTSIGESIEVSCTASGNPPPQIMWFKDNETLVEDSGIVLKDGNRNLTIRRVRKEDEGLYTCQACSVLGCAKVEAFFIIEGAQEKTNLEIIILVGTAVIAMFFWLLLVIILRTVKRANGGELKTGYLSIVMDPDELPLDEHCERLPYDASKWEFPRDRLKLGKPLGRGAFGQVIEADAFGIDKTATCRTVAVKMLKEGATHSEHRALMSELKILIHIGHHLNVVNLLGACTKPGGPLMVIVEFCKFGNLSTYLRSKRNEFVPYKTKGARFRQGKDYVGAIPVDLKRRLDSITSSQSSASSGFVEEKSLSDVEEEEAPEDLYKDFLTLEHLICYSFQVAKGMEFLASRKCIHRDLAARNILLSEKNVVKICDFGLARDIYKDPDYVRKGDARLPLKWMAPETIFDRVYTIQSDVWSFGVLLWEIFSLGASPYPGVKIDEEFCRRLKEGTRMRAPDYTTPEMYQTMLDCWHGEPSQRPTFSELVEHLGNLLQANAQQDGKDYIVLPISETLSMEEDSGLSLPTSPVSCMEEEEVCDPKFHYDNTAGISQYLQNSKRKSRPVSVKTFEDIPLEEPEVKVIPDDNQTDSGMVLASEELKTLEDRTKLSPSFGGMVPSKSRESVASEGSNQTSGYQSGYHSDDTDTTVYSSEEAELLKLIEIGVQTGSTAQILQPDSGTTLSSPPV
# Chain of Tyrosine-protein kinase ABL1 (P00519 whole entry): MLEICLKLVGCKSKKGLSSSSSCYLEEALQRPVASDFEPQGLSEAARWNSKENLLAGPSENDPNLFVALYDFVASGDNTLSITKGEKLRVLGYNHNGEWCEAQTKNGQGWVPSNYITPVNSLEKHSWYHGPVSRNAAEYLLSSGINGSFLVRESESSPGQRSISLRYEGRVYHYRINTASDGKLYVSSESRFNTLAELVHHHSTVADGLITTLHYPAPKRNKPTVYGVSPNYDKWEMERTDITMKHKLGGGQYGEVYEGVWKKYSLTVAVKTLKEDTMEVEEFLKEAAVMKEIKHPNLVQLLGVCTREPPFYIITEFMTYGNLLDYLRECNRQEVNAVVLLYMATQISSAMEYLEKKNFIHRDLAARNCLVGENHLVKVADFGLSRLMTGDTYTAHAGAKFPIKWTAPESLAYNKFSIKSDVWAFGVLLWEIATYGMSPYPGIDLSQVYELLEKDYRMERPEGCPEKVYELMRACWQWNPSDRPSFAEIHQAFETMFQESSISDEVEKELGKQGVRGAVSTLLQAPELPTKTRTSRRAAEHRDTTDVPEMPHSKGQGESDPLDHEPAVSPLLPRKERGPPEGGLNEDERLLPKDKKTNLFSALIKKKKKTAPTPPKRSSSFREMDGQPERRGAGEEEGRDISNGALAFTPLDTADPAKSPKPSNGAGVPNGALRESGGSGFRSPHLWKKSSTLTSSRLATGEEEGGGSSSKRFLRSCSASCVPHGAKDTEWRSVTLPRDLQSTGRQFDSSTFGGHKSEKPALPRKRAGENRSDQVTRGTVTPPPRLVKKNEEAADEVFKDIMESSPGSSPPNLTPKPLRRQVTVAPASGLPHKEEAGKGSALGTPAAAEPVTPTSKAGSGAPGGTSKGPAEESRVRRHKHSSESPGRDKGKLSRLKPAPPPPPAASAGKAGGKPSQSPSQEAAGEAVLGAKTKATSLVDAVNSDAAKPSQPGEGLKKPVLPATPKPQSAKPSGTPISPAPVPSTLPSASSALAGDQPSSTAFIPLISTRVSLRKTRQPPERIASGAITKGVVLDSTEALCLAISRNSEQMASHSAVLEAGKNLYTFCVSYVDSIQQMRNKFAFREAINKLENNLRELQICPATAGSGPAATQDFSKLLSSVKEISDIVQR
# T1 sequence (P15056 2-766 V600E limits assumed): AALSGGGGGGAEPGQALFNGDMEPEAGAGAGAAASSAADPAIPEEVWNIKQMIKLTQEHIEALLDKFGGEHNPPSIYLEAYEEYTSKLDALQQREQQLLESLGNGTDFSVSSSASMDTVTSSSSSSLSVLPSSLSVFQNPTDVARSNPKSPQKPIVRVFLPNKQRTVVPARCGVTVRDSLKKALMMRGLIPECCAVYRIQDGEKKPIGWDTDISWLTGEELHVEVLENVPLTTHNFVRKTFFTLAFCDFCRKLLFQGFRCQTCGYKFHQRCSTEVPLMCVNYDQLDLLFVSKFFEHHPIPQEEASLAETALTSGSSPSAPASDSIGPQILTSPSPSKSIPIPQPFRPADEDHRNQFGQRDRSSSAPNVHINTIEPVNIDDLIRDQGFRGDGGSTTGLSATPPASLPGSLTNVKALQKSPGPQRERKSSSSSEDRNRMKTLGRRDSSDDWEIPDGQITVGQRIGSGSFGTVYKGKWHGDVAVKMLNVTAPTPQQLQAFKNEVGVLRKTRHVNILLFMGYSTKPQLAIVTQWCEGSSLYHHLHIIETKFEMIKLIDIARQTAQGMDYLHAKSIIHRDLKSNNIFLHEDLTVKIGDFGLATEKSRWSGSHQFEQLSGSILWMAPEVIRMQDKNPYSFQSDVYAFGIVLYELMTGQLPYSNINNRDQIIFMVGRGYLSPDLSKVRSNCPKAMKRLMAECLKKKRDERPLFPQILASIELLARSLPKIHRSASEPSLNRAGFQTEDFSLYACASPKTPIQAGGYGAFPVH
# Chain of Macrophage colony-stimulating factor 1 receptor (P07333 whole entry): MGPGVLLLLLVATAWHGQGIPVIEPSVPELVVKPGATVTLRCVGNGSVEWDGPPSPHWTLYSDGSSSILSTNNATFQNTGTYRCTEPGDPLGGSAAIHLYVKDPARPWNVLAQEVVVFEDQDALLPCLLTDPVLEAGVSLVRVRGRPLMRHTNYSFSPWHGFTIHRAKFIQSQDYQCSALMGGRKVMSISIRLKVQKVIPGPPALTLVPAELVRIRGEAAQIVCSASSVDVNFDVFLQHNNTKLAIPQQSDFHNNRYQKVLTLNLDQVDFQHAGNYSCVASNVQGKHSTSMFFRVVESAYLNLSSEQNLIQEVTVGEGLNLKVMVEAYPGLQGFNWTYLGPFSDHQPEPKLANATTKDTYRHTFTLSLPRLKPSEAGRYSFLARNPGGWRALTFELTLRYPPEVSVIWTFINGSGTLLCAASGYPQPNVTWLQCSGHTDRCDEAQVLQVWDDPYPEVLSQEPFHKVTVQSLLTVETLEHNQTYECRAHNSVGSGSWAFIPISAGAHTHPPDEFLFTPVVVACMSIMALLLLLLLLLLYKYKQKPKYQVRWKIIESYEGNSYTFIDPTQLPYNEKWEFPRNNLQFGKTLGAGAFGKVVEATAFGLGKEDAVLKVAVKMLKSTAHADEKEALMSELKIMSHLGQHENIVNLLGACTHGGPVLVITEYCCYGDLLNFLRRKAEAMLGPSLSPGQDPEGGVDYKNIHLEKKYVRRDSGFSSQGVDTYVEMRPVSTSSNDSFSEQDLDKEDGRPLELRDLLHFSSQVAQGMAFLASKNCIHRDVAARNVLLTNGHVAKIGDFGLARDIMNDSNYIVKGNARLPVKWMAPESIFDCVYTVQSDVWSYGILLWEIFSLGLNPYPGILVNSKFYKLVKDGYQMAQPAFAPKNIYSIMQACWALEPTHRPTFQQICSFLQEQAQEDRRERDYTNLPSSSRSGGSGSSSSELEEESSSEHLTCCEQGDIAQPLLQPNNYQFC
smiles,measurement,setting,value
CCc1ccccc1Nc1ncc2cc(Oc3ccnc(C(=O)NC)c3)ccc2n1,Papp A→B,[1],< 1 ×10⁻⁶ cm/s
same,solubility,[2],< 1 µM
same,EC50,[3],> 10000 nM
same,IC50,[4],1300 nM
CNC(=O)c1cc(Oc2ccc3nc(Nc4cccc(C(C)(C)C)c4)cnc3c2)ccn1,IC50,[5],< 1000 nM
same,IC50,[6],< 1000 nM
same,Papp A→B,[1],< 1 ×10⁻⁶ cm/s
same,solubility,[2],< 1 µM
same,IC50,[7],< 1000 nM
same,IC50,[8],< 1000 nM
same,EC50,[3],> 10000 nM
same,IC50,[4],25 nM
CNC(=O)c1cc(Oc2ccc3nc(Nc4ccccc4)ncc3c2)ccn1,Papp A→B,[1],< 1 ×10⁻⁶ cm/s
same,solubility,[2],< 1 µM
same,EC50,[3],> 10000 nM
same,IC50,[4],2200 nM
CNC(=O)c1cc(Oc2ccc3nc(Nc4ccc(F)cc4)ncc3c2)ccn1,Papp A→B,[1],< 1 ×10⁻⁶ cm/s
same,solubility,[2],< 1 µM
same,EC50,[3],> 10000 nM
same,IC50,[4],600 nM
CNC(=O)c1cc(Oc2ccc3nc(Nc4cccc(C(F)(F)F)c4)ncc3c2)ccn1,Papp A→B,[1],< 1 ×10⁻⁶ cm/s
same,solubility,[2],< 1 µM
same,EC50,[3],> 10000 nM
same,IC50,[4],640 nM
CNC(=O)c1cc(Oc2ccc3nc(Nc4cccc(C(C)(C)C)c4)ncc3c2)ccn1,IC50,[5],< 1000 nM
same,IC50,[6],< 1000 nM
same,Papp A→B,[1],< 1 ×10⁻⁶ cm/s
same,solubility,[2],< 1 µM
same,IC50,[7],< 1000 nM
same,IC50,[8],< 1000 nM
same,EC50,[3],> 10000 nM
same,IC50,[4],45 nM
CNC(=O)c1cc(Oc2ccc3nc(Nc4ccc(OC)cc4)ncc3c2)ccn1,Papp A→B,[1],< 1 ×10⁻⁶ cm/s
same,solubility,[2],< 1 µM
same,EC50,[3],> 10000 nM
same,IC50,[4],390 nM
O=C(NCCN1CCCCC1)c1cc(Oc2ccc3nc(Nc4ccc(Br)cc4)ncc3c2)ccn1,Papp A→B,[1],< 1 ×10⁻⁶ cm/s
same,solubility,[2],< 1 µM
same,EC50,[3],> 10000 nM
same,IC50,[4],1300 nM
O=C(NCCO)c1cc(Oc2ccc3nc(Nc4ccc(Br)cc4)ncc3c2)ccn1,Papp A→B,[1],< 1 ×10⁻⁶ cm/s
same,solubility,[2],< 1 µM
same,EC50,[3],> 10000 nM
same,IC50,[4],8600 nM
CNC(=O)c1cc(Oc2ccc3nc(Nc4cccc(C(C)(C)C)c4)ccc3c2)ccn1,IC50,[5],< 1000 nM
same,IC50,[6],< 1000 nM
same,Papp A→B,[1],< 1 ×10⁻⁶ cm/s
same,solubility,[2],< 1 µM
same,IC50,[7],< 1000 nM
same,IC50,[8],< 1000 nM
same,EC50,[3],> 10000 nM
same,IC50,[4],26 nM
CNC(=O)c1cc(Oc2ccc3nc(Nc4ccc(Oc5ccccc5)cc4)ncc3c2)ccn1,Papp A→B,[1],< 1 ×10⁻⁶ cm/s
same,solubility,[2],< 1 µM
same,EC50,[3],> 10000 nM
same,IC50,[4],600 nM
CNC(=O)c1cc(Oc2ccc3nc(Nc4ccc(C(C)C)cc4)ncc3c2)ccn1,Papp A→B,[1],< 1 ×10⁻⁶ cm/s
same,solubility,[2],< 1 µM
same,EC50,[3],> 10000 nM
same,IC50,[4],1 nM
CNC(=O)c1cc(Oc2ccc3nc(Nc4ccc(OC(F)(F)F)cc4)ncc3c2)ccn1,Papp A→B,[1],< 1 ×10⁻⁶ cm/s
same,solubility,[2],< 1 µM
same,EC50,[3],> 10000 nM
same,IC50,[4],80 nM
CNC(=O)c1cc(Oc2ccc3nc(Nc4ccc(Br)cc4)ncc3c2)ccn1,Papp A→B,[1],< 1 ×10⁻⁶ cm/s
same,solubility,[2],< 1 µM
same,EC50,[3],> 10000 nM
same,IC50,[4],310 nM
CNC(=O)c1cc(Oc2ccc3nc(Nc4ccccc4Oc4ccccc4)ncc3c2)ccn1,Papp A→B,[1],< 1 ×10⁻⁶ cm/s
same,solubility,[2],< 1 µM
same,EC50,[3],> 10000 nM
same,IC50,[4],5300 nM
CNC(=O)c1cc(Oc2ccc3nc(Nc4ccccc4Br)ncc3c2)ccn1,Papp A→B,[1],< 1 ×10⁻⁶ cm/s
same,solubility,[2],< 1 µM
same,EC50,[3],> 10000 nM
same,IC50,[4],24000 nM
CNC(=O)c1cc(Oc2ccc3c(c2)nc(Nc2cccc(C(C)(C)C)c2)n3C)ccn1,Papp A→B,[1],< 1 ×10⁻⁶ cm/s
same,solubility,[2],< 1 µM
CNC(=O)c1cc(Oc2ccc3nc(Nc4cccc(OC(F)(F)F)c4)ncc3c2)ccn1,Papp A→B,[1],< 1 ×10⁻⁶ cm/s
same,solubility,[2],< 1 µM
same,EC50,[3],> 10000 nM
same,IC50,[4],70 nM
CNC(=O)c1cc(Oc2ccc3nc(Nc4ccc(-c5cccnc5)cc4)ncc3c2)ccn1,Papp A→B,[1],< 1 ×10⁻⁶ cm/s
same,solubility,[2],< 1 µM
same,EC50,[3],> 10000 nM
same,IC50,[4],25000 nM
CNC(=O)c1cc(Oc2ccc3nc(Nc4cccc(C(C)C)c4)ncc3c2)ccn1,bioavailability,[9],35%
same,Papp A→B,[1],< 1 ×10⁻⁶ cm/s
same,solubility,[2],< 1 µM
same,Vd,Mus musculus,4.717 L/kg
same,half-life,[10],7.8 h
same,CL/F,[11],53.1 mL/min/kg
same,EC50,[3],> 10000 nM
same,IC50,[4],150 nM
CNC(=O)c1cc(Oc2ccc3nc(Nc4ccc(C(F)(F)F)cc4)ncc3c2)ccn1,Papp A→B,[1],< 1 ×10⁻⁶ cm/s
same,solubility,[2],< 1 µM
same,EC50,[3],> 10000 nM
same,IC50,[4],67 nM
CNC(=O)c1cc(Oc2ccc3nc(Nc4cccc(Br)c4)ncc3c2)ccn1,Papp A→B,[1],< 1 ×10⁻⁶ cm/s
same,solubility,[2],< 1 µM
same,EC50,[3],> 10000 nM
same,IC50,[4],180 nM
CNC(=O)c1cc(Oc2ccc3nc(Nc4cccc(Cl)c4)ncc3c2)ccn1,Papp A→B,[1],< 1 ×10⁻⁶ cm/s
same,solubility,[2],< 1 µM
same,EC50,[3],> 10000 nM
same,IC50,[4],660 nM
